Measured values collected from several papers.
Protocols differ between the studies behind these lines.
Observed: cell growth or viability

| SMILES | cell line | method | time | IC50 |
| --- | --- | --- | --- | --- |
| Cc1ncsc1-c1ccc([C@H](CC(=O)NCCCCCCCCNC(=O)c2nc(N3CCc4cccc(C(=O)Nc5nc6ccccc6s5)c4C3)ccc2-c2cnn(CC34CC5CC(CC(C5)C3)C4)c2C)NC(=O)[C@@H]2C[C@@H](O)CN2C(=O)[C@@H](NC(=O)C2(C#N)CC2)C(C)(C)C)cc1 | MOLT-4 | MTS | 48 h | 0.313 µM |
| COc1ccc2[nH]cc(C(=O)C(C#N)=Cc3cn(C)c4ccccc34)c2c1 | MIA PaCa-2 | MTT | 48 h | 4.5 µM |
| NS(=O)(=O)c1ccc(-n2nc(C(=O)NN3C(=O)c4ccccc4C3=O)cc2-c2ccccc2)cc1 | PaCa-2 | fluorescence | 48 h | 35.4 µM |
| COc1ccc(Nc2ncnc3c2ncn3Cc2ccc(C(=O)Nc3ccccc3N)cc2)cc1 | Jurkat | MTT | 72 h | 9.74 µM |
| COc1ccc(C=C(C#N)C(=O)c2c[nH]c3ccccc23)cc1 | MIA PaCa-2 | MTT | 48 h | 15.4 µM |
| Cc1ncsc1-c1ccc([C@H](CC(=O)NCCCCNC(=O)c2nc(N3CCc4cccc(C(=O)Nc5nc6ccccc6s5)c4C3)ccc2-c2cnn(CC34CC5CC(CC(C5)C3)C4)c2C)NC(=O)[C@@H]2C[C@@H](O)CN2C(=O)[C@@H](NC(=O)C2(C#N)CC2)C(C)(C)C)cc1 | MOLT-4 | MTS | 48 h | 0.0313 µM |
| COc1cc2[nH]cc(C(=O)C(C#N)=Cc3cn(C)c4ccccc34)c2cc1OC | MIA PaCa-2 | MTT | 48 h | 15.6 µM |
| c1ccc(-c2cc(CNc3cccc4cccnc34)on2)nc1 | LN-229 | MTS | 72 h | 22.8 µM |
| COc1cc([C@@H]2c3cc4c(cc3[C@@H](O[C@@H]3O[C@@H]5CO[C@@H](C)O[C@H]5[C@H](O)[C@H]3O)[C@H]3COC(=O)[C@H]23)OCO4)cc(OC)c1O | DU-145 | MTT |  | 0.5 µM |
| N#CC(=Cc1cn(Cc2ccc(Cl)cc2)c2ccccc12)C(=O)c1c[nH]c2ccccc12 | MIA PaCa-2 | MTT | 48 h | 4.9 µM |
| O=c1cc(OCc2cc(-c3ccccn3)no2)c2ccccc2o1 | LN-229 | MTS | 72 h | > 100 µM |
| COc1cc([C@@H]2c3cc4c(cc3[C@@H](O[C@@H]3O[C@@H]5CO[C@@H](C)O[C@H]5[C@H](O)[C@H]3O)[C@H]3COC(=O)[C@H]23)OCO4)cc(OC)c1O | LN-229 | MTS | 72 h | 4.8 µM |
| COc1ccc(C=C(C#N)C(=O)c2c[nH]c3ccccc23)cc1OC | MIA PaCa-2 | MTT | 48 h | 37 µM |
| NS(=O)(=O)c1ccc(-n2nc(C(=O)NN3C(=O)CCC3=O)cc2-c2ccccc2)cc1 | PaCa-2 | fluorescence | 48 h | 27.4 µM |
| N#Cc1ccc(-c2cc(COc3cc(C(F)(F)F)nc4ccccc34)on2)cc1 | LN-229 | MTS | 72 h | 23.9 µM |
| Cc1ncsc1-c1ccc([C@H](C)NC(=O)[C@H]2C[C@H](O)CN2C(=O)[C@@H](NC(=O)CCCCCCCS(=O)(=O)NC(=O)c2nc(N3CCc4cccc(C(=O)Nc5nc6ccccc6s5)c4C3)ccc2-c2cnn(CC34CC5CC(CC(C5)C3)C4)c2C)C(C)(C)C)cc1 | human Platelet | MTS | 48 h | 0.931 µM |
| O=c1cc(OCc2cc(-c3ccc(C(F)(F)F)cc3)no2)c2ccccc2o1 | LN-229 | MTS | 72 h | > 100 µM |
| Nc1ccccc1NC(=O)c1ccc(Cn2cnc3c(Nc4ccc(Br)cc4F)ncnc32)cc1 | Jurkat | MTT | 72 h | 4.73 µM |
| CCc1oc2cc(S(=O)(=O)Nc3ccc(S(=O)(=O)Nc4nccs4)cc3)ccc2c1C(=O)c1cc(Br)c(O)c(Br)c1 | T47D | MTT | 96 h | 62.2 µM |
| Cc1c(-c2ccc(N3CCc4cccc(C(=O)Nc5nc6ccccc6s5)c4C3)nc2C(=O)O)cnn1CC12CC3CC(C1)CC(C(=O)NCCCCCCCCCCNc1cccc4c1C(=O)N(C1CCC(=O)NC1=O)C4=O)(C3)C2 (stereo not drawn) | MOLT-4 | MTS | 48 h | 0.021 µM |
| O=C(CSc1nc2ccccc2s1)N/N=C/c1ccc(OCC(=O)Nc2cccc([N+](=O)[O-])c2)cc1 | LN-229 | MTS | 72 h | 24.2 µM |
| Cc1c(-c2ccc(N3CCc4cccc(C(=O)Nc5nc6ccccc6s5)c4C3)nc2C(=O)NCCOCCNc2cccc3c2C(=O)N(C2CCC(=O)NC2=O)C3=O)cnn1CC12CC3CC(CC(C3)C1)C2 (stereo not drawn) | MOLT-4 | MTS | 48 h | 0.0214 µM |
| COc1ccc(C=NNC(=O)c2cc(-c3ccccc3)n(-c3ccc(S(N)(=O)=O)cc3)n2)cc1OC | PaCa-2 | fluorescence | 48 h | 20.5 µM |
| C=C1C[C@@]23CC[C@H]4[C@@](C)(CCC[C@@]4(C)C(=O)O)[C@@H]2CC[C@@H]1C3 | T47D | MTT | 75 h | 150 µM |

| SMILES | cell line | method | time | IC50 |
| --- | --- | --- | --- | --- |
| O=C(NO)c1ccc(Cn2cnc3c(Nc4ccc(F)c(Cl)c4)ncnc32)cc1 | Jurkat | MTT | 72 h | 1.2 µM |
| O=c1cc(OCc2cc(-c3ccc(Cl)cc3Cl)no2)c2ccccc2o1 | LN-229 | MTS | 72 h | > 100 µM |
| Nc1cccc2c1C(=O)N(C1CCC(=O)NC1=O)C2=O (stereo not drawn) | SU-DHL-2 | CCK-8 | 7 days | 1.5 µM |
| c1ccc(-c2cc(CNc3cccc4cccnc34)on2)cc1 | LN-229 | MTS | 72 h | 33.7 µM |
| Cc1c(-c2ccc(N3CCc4cccc(C(=O)Nc5nc6ccccc6s5)c4C3)nc2C(=O)NCCOCCOCCOCCO)cnn1CC12CC3CC(CC(C3)C1)C2 | MOLT-4 | MTS | 48 h | 0.0169 µM |
| CNc1cccc(Nc2nc(-c3ccncc3)nc3c2CNCC3)c1 | DU-145 | MTT |  | 45.2 µM |
| COc1cccc2c1C(=O)c1c(O)c3c(c(O)c1C2=O)C[C@@](O)(C(=O)CO)C[C@@H]3O[C@H]1C[C@H](N)[C@H](O)[C@H](C)O1 | Jurkat |  | 96 h | 0.0339 µM |
| Clc1ccc(-c2cc(CNc3cccc4cccnc34)on2)c(Cl)c1 | LN-229 | MTS | 72 h | 54.4 µM |
| O=C(NO)c1ccc(Cn2cnc3c(Nc4cccc([N+](=O)[O-])c4)ncnc32)cc1 | Jurkat | MTT | 72 h | 0.89 µM |
| Nc1nnc(-c2ccccc2O)cc1N1CC2CCC(C1)N2c1ccnc(F)c1 | LNCaP | ATP luminescence | 7 days | > 1 µM |
| Cc1c(-c2ccc(N3CCc4cccc(C(=O)Nc5nc6ccccc6s5)c4C3)nc2C(=O)O)cnn1CC12CC3CC(C1)CC(C(=O)NCCOCCNc1cccc4c1C(=O)N(C1CCC(=O)NC1=O)C4=O)(C3)C2 (stereo not drawn) | MOLT-4 | MTS | 48 h | 0.0516 µM |
| NS(=O)(=O)c1ccc(-n2nc(-c3nnc(CCl)o3)cc2-c2ccccc2)cc1 | PaCa-2 | fluorescence | 48 h | 26.3 µM |
| O=C(CSc1nc2ccccc2s1)N/N=C/c1ccc(OCC(=O)Nc2cccc(Br)c2)cc1 | LN-229 | MTS | 72 h | 65.5 µM |
| CCn1cc(C=C(C#N)C(=O)c2c[nH]c3cc(OC)ccc23)c2ccccc21 | MIA PaCa-2 | MTT | 48 h | > 40 µM |
| Cc1ncsc1-c1ccc([C@H](C)NC(=O)[C@@H]2C[C@@H](O)CN2C(=O)[C@@H](NC(=O)CN2CCN(c3cc(-c4ccccc4O)nnc3N)CC2)C(C)(C)C)cc1 | LNCaP | ATP luminescence | 7 days | 0.0153 µM |
| CC(=NNC(=O)c1cc(-c2ccccc2)n(-c2ccc(S(N)(=O)=O)cc2)n1)c1ccc(Br)cc1 | PaCa-2 | fluorescence | 48 h | 31.5 µM |
| Cn1nnc2c(C(N)=O)ncn2c1=O | LN-229 | MTT |  | 6000 µM |
| COc1cc2[nH]cc(C(=O)C(C#N)=Cc3cn(Cc4ccc(Cl)cc4)c4ccccc34)c2cc1OC | MIA PaCa-2 | MTT | 48 h | > 40 µM |
| Cc1c(-c2ccc(N3CCc4cccc(C(=O)Nc5nc6ccccc6s5)c4C3)nc2C(=O)NCCCCNc2cccc3c2C(=O)N(C2CCC(=O)NC2=O)C3=O)cnn1CC12CC3CC(CC(C3)C1)C2 (stereo not drawn) | MOLT-4 | MTS | 48 h | 0.126 µM |
| O=C(CSc1nc2ccccc2s1)N/N=C/c1ccc(OCC(=O)Nc2ccc([N+](=O)[O-])cc2)cc1 | LN-229 | MTS | 72 h | 4.39 µM |
| FC(F)(F)c1cc(OCc2cc(-c3ccccn3)no2)c2ccccc2n1 | LN-229 | MTS | 72 h | > 100 µM |
| Nc1ccccc1NC(=O)c1ccc(Cn2cnc3c(Nc4ccc(Cl)cc4)ncnc32)cc1 | Jurkat | MTT | 72 h | 13.5 µM |
| CC(=NNC(=O)c1cc(-c2ccccc2)n(-c2ccc(S(N)(=O)=O)cc2)n1)c1ccc(C)cc1 | PaCa-2 | fluorescence | 48 h | 11.5 µM |
| O=C(CSc1nc2ccccc2s1)N/N=C/c1ccc(OCC(=O)Nc2cccc(Cl)c2)cc1 | LN-229 | MTS | 72 h | 19.6 µM |
